Experiments:
Pteridine reductase 1 = target: T1, Pteridine reductase 1 (Leishmania major, UniProt Q01782); test: Inhibition of Leishmania major recombinant PTR1
T1 sequence (Q01782 whole entry): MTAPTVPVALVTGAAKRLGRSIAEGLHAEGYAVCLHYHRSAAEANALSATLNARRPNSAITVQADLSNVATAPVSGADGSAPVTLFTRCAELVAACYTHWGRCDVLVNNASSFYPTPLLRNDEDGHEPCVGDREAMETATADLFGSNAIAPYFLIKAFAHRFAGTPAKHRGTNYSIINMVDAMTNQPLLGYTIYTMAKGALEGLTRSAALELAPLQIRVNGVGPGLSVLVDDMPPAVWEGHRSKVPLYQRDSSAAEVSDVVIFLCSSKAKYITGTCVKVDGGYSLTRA
Summary of the method: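 Recombinant L. major PTR1, stored at 15 mg mL^-1 (stock) in 50 mM Tris-HCl, 250 mM NaCl, 20% glycerol, pH 7.5. Substrate was H2B, with a 10 mM stock in 0.1 M NaOH. Compound stocks were 100 mM in DMSO. IC50 came from dose–response fits corrected with Morrison's tight-binding equation. Ki was calculated from IC50 using the competitive-inhibition equation.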

[1] = Inhibition of Trypanosoma brucei recombinant PTR1
Summary of the method: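 Recombinant enzyme stored at 15 mg mL^-1 in 50 mM Tris-HCl, 250 mM NaCl, 20% glycerol, pH 7.5. Substrate was H2B, prepared as a 10 mM stock in 0.1 M NaOH. Compound stocks were 100 mM in DMSO. IC50 came from dose–response plots fitted with Morrison's tight-binding equation. Ki was calculated from IC50 assuming competitive inhibition.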

[2] = test system: Trypanosoma brucei brucei; test: Antitrypanosomal activity against Trypanosoma brucei brucei Lister 427 blood stream form by Alamar blue assay; format: functional; conditions: read-out: ED50 (the source's name)
Summary of the method: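 Bloodstream-form Lister 427 grown at 37 °C, 5% CO2 in HMI-9 with neomycin pressure (T7 polymerase and tetracycline repressor lines), fetal calf serum 10%, folate not reduced. Exposed to increasing inhibitor concentrations. Viability read by Alamar blue. ED50 taken from dose–response plots. Three separate determinations, each in quadruplicate (n = 12).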

SMILES	Ki (Pteridine reductase 1) [µM]	Ki [1] [µM]	EC50 [2] [µM]
CC1=Nc2c(N)nc(N)nc2NC1(C)C	12	> 35	–
Nc1nc2[nH]ccc2c(=S)[nH]1	> 27	> 35	–
Nc1cc(NC2CC2)nc(N)n1	> 27	> 35	–
Nc1cc(SCc2ccccc2)nc(N)n1	0.6	3.2	–
Nc1nc2[nH]cc(CCc3ccccc3)c2c(=O)[nH]1	> 27	–	–
N#Cc1c(Br)[nH]c2nc(N)[nH]c(=O)c12	> 27	3.9	–
CCc1ccc(-c2[nH]c3nc(N)[nH]c(=O)c3c2C#N)cc1	16.4	0.5	–
CC(C)c1nc2nc(N)nc(N)c2nc1C(C)C	0.24	3.3	–
N#Cc1c(-c2ccc3c(c2)OCO3)[nH]c2nc(N)[nH]c(=O)c12	2.6	0.4	123
Nc1cc(N)nc(N)n1	> 27	> 35	–
N#Cc1c[nH]c2nc(N)[nH]c(=O)c12	> 27	5.8	–
COc1ccc(CSc2cc(N)nc(N)n2)cc1	2.7	18	–
COc1ccc(-c2[nH]c3nc(N)[nH]c(=O)c3c2C#N)cc1	3.4	0.36	274
N#Cc1c(-c2ccccc2)[nH]c2nc(N)[nH]c(=O)c12	> 27	0.71	–
N#Cc1c(-c2cccc(C=O)c2)[nH]c2nc(N)[nH]c(=O)c12	4.2	0.29	–
Cc1ccc(Sc2cc(N)nc(N)n2)cc1	27	5.4	–
Nc1nc(N)c2nc(-c3ccccc3)c(N)nc2n1	3.4	1.2	–
Nc1nc2c(c(=O)[nH]1)CC=N2 [7-DEAZAGUANINE]	–	> 35	–
CCc1nc(N)nc(N)c1-c1ccc(Cl)cc1 [PYRIMETHAMINE]	–	–	26.6
